In ChEMBL document CHEMBL4359929, “Piperidine and piperazine inhibitors of fatty acid amide hydrolase targeting excitotoxic pathology” (Bioorg Med Chem, 2019):
The source made the active and inactive calls. The calls are words filed in the database; no cut-off is given here.

Key:
[1] = molecular target: T1, Fatty-acid amide hydrolase 1 (Rattus norvegicus, UniProt P97612); assay: Inhibition of rat recombinant His/GST-tagged FAAH expressed in Escherichia coli cells using AAMCA as substrate incubated for 15 mins followed by substrate addition and measured after every 20 mins for 4 hrs by fluorescence based assay
T1 sequence (P97612 whole entry): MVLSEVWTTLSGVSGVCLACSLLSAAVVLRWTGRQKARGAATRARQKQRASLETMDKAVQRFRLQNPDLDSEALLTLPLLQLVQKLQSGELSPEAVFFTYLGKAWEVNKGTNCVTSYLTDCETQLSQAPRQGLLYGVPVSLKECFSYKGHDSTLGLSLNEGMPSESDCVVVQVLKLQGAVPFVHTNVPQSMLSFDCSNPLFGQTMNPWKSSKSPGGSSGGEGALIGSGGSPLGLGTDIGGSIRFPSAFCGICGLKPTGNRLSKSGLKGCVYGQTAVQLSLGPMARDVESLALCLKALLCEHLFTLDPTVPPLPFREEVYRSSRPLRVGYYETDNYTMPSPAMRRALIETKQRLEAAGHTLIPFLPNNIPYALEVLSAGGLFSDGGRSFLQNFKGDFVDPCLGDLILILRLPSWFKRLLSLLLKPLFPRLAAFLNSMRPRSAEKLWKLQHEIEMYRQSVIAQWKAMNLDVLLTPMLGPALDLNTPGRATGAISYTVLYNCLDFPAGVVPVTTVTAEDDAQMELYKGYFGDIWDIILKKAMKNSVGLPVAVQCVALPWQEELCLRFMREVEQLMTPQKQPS
In short: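 Fluorescent enzyme assay in throughput format. Human recombinant FAAH or purified rat FAAH used arachidonoyl 7-amino-4-methylcoumarin amide as substrate; human recombinant MGL was run by a similar fluorometric procedure.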

[2] = molecular target: T2, Monoglyceride lipase (Rattus norvegicus) (UniProt Q8R431); assay: Inhibition of MGL in rat brain membrane at 1 to 10 uM incubated for 30 mins followed by incubation with FP-Rh probe for 45 mins by ABPP assay; type: cell membranes
T2 sequence (whole entry): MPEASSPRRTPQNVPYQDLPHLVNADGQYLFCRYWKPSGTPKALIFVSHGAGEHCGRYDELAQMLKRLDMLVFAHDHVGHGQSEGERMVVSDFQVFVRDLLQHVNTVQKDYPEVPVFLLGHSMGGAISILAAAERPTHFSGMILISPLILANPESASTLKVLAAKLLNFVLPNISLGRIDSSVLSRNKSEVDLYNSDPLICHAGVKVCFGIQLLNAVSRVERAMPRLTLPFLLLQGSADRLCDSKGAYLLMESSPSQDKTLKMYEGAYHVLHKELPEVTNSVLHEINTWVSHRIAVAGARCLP
In short: (§1)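 Gel-based competitive ABPP on rat brain membrane homogenates (10 mg/mL protein). Compound at 1 and 10 μM or DMSO for 30 min at room temperature, then 10 μM rhodamine-tagged fluorophosphonate probe for 45 min at room temperature. FAAH was run with a reference FAAH inhibitor at 10 μM as positive control. Serine hydrolase labelling read by in-gel fluorescence.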

[3] = molecular target: T3, Monoacylglycerol lipase ABHD6 (Rattus norvegicus) (UniProt Q5XI64); assay: Inhibition of ABHD6 in rat brain membrane at 1 to 10 uM incubated for 30 mins followed by incubation with FP-Rh probe for 45 mins by ABPP assay; type: cell membranes; in short: as §1
T3 sequence (whole entry): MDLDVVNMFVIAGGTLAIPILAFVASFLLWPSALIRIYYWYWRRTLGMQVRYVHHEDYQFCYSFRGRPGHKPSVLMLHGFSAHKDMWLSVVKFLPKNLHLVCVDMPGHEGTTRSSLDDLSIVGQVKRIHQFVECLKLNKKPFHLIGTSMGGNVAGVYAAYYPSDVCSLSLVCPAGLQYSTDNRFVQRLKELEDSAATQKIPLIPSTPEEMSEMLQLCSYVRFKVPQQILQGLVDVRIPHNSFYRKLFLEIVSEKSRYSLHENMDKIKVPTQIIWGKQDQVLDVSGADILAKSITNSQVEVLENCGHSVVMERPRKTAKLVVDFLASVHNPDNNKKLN

[4] = Stability in rat liver microsomes assessed as half life; type: ADME, Microsome
In short: (§2)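 Stability assessed as half-life in human, rat and mouse plasma and gastric fluid, and in human, rat and mouse liver microsomal preparations.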

[5] = Stability in mouse plasma assessed as half life; type: ADME, cell-free; in short: as §2
[6] = Stability in human gastric fluid assessed as half life; type: ADME, tissue-based, Gastric juice; in short: as §2
[7] = Stability in rat gastric fluid assessed as half life; type: ADME, tissue-based, Gastric juice; in short: as §2
[8] = test system: Hippocampus; assay: (§3) Neuroprotective activity against Sprague-Dawley rat hippocampus assessed as decrease in KA-induced excitotoxicity by measuring increase in GluR1 level at 3 to 30 uM preincubated for 1 hr followed by KA stimulation for 2 hrs in continued presence of compound followed by KA wash out and then further incubation with compound for 24 hrs by immunoblot analysis; type: functional, tissue-based
In short: (§4)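 Sprague-Dawley rat hippocampal slices (400 μm, postnatal day 12) cultured 18–20 days at 37 °C, 5% CO2. Pretreated 60 min with 3–30 μM compound or 0.1% DMSO, then 60 μM kainic acid for 2 h with compound. Three washouts, then 24 h recovery with 30 μM compound. Harvested in groups of 7–9; GluR1, synaptophysin and synapsin IIb by immunoblot with optical density. Unpaired t-tests.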

[9] = test system: Hippocampus; assay: as §3, with “syn IIb” for “GluR1”; type: functional, tissue-based; in short: as §4
[10] = species on record: Homo sapiens; assay: Selectivity ratio of IC50 for human recombinant His-tagged MGL expressed in Escherichia coli BL21 DE3 cells to IC50 for human recombinant MBP-tagged FAAH expressed in Escherichia coli cells by fluorescence based assay
[11] = Selectivity ratio of IC50 for human full length ABHD6 expressed in Escherichia coli cells to IC50 for rat recombinant His/GST-tagged FAAH expressed in Escherichia coli cells by fluorescence based assay
[12] = test system: Hippocampus; assay: as §3, with “level in dense neuropil” for “level”, “immunostaining” for “immunoblot”; type: functional, tissue-based
In short: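 Same hippocampal slice kainic acid protocol (60 μM, 2 h, after 1 h pretreatment; 24 h recovery with compound). Fixed hippocampal tissue from each treatment group immunostained with anti-GluR1 (1:200).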

[13] = test system: Hippocampus; assay: as §3, with “syn protein” for “GluR1”, “level in dense neuropil” for “level”, “immunostaining” for “immunoblot”; type: functional, tissue-based
[14] = species on record: Rattus norvegicus; assay: Neuroprotective activity against Sprague-Dawley rat assessed as decrease in KA-induced seizure severity; type: functional, organism-based

SMILES	IC50 [1] [nM]	inhibition [2]	inhibition [3]	half-life [4] [h]	half-life [5] [h]	half-life [6] [h]	half-life [7] [h]	inhibition [8]	inhibition [9]	Ratio IC50 [10]	Ratio IC50 [11]	inhibition [12]	inhibition [13]	Activity [14]
C[C@@H]1CN(c2ccc(F)cc2)CCN1C(=O)Oc1cccc(N2CCS(=O)(=O)CC2)c1	6.3	inactive	inactive	0.25 to 0.417	> 1	> 1	> 1	Active	Active	> 1000	> 1000			
O=C(Oc1cccc(N2CCS(=O)(=O)CC2)c1)N1CCC(c2ccc(N3CCC3)cc2)CC1	5.8	inactive	inactive	0.25 to 0.417	> 1	> 1	> 1	Active	Active	> 1000	> 1000	Active	Active	Active
